Assay results collected from several papers.
Lines come from different studies, so protocols differ.
Cell line: CCRF-CEM
Effect on: cell growth or viability

SMILES | test | conditions | measurement | result
COc1ccc(-c2cn(-c3cc(=O)oc4ccc(Br)cc34)nn2)cc1 | – | 48 h | CC50 | 9.8 µM
COc1cccc(Oc2ccccc2NC(=O)CNC(=O)c2cccc3ccccc23)c1 | SRB | 48 h | GI50 | 363 nM
COc1cc(-c2cn(-c3cc(=O)oc4ccc(Cl)cc34)nn2)cc(OC)c1OC | – | 48 h | CC50 | 37.2 µM
COc1ccc(C(=O)/C=C/c2cccc(Cl)c2Cl)cc1S(N)(=O)=O | SRB | 10 µM | inhibition | 99%
O=C1C(=Cc2ccc(F)c(F)c2)CN(C(=O)C(Cl)Cl)CC1=Cc1ccc(F)c(F)c1 | imaging | 24 h | CC50 | 0.0993 µM
O=C(CN1C(=O)SC(=Cc2ccccn2)C1=O)Nc1nc2ccccc2s1 | MTT | 48 h | CC50 | 11.9 µM
O=C1C(=Cc2ccc(Cl)c(Cl)c2)CN(C(=O)C(Cl)Cl)CC1=Cc1ccc(Cl)c(Cl)c1 | imaging | 24 h | CC50 | 0.0932 µM
COc1ccc(C(=O)/C=C/c2ccc3ccccc3c2)cc1S(N)(=O)=O | SRB | 48 h | GI50 | 2600 nM
